The list is not random: actives were taken first. Their share in the collection is about 1.9%.
Rad51 HR inh = blocks human Rad51 in homologous recombination. hRad51 DNA strand exchange, fluorescence dequenching. 0.085% of 200,000 active. inhibition, % at 10 µM. AID 1385;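 active = inhibition above 40% at the single screening dose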;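 note: 0% = DMSO control wells and 100% = blanks with heterologous ssDNA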
Target sequence (Q06609 whole entry, looked up): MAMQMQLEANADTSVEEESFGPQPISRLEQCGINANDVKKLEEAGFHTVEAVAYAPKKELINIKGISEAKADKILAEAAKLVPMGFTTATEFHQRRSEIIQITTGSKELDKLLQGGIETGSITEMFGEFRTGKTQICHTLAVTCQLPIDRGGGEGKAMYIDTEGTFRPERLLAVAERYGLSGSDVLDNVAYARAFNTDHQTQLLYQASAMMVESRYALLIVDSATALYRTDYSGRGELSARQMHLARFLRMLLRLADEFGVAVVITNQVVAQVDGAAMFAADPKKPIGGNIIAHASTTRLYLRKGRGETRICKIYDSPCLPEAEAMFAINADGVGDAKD
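Material: hRad51 filaments on single-stranded DNA; Reagent: Donor/quencher-labelled 47-bp dsDNA substrate; Compound: 10 µM final, single point; Schedule: 37 °C 15-min filament assembly, 30-min compound preincubation, 15-min exchange; Technique: FRET fluorescence, excitation 485 nm, emission 520 nm; Benchmarks: control wells and blank wells on each plate.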
HIF act = HIF pathway transcriptional activation; U2OS HRE-luciferase reporter, luminescence; normalized: DMSO 0%, desferrioxamine 100%; activation, % at 7.5 µM (by protocol); 0.32% of 300,000 active;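 active = mean activation of at least 10% of the iron chelator positive control signal, with at least half of replicates also reaching 10%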
Hsp70 activator = Hsp70 transcriptional activation, primary screen | HeLa Hsp70 promoter luciferase reporter, luminescence; scaled: vehicle 0, proteasome-inhibitor control 100% | activation, % at 10 µM | 0.04% of 200,000 active | AID 1203;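 active = activation above the mean across all tested compounds plus 3 SD, cutoff set per campaign, cut at about 5.5% in these data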;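 note: 100% = MG132 at 30 µM as the positive control and 0% = DMSO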
TAG inh = reduces triacylglycerol accumulation in H9c2 cells | Nile Red lipid (TAG) fluorescence; cells loaded with 200 µM oleic acid | AID 651582 | inhibition, % at 12.5 µM | 0.66% of 230,000 active;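 active = pattern-corrected inhibition of lipid staining of at least 50% with the nuclear-stain viability signal not falling by more than 50%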;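 note: 0% = DMSO wells and 100% = triacsin C control wells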
ABHD5 PLIN5 PPI = blocks binding of human ABHD5 to perilipin-5; 0.78% of 360,000 active; Split G. princeps luciferase complementation, luminescence, 4 h; inhibition, % at 4 µM; Q00G26+Q8WTS1;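 active = inhibition above the mean inhibition across every tested compound plus 3 SD, cut at about 22% in these data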;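 note: 0% = DMSO only wells and the 100% control is not disclosed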
GAA850 FXN act = activators of GAA850 frataxin (FXN) promoter; activation, % at 6 µM; HEK293 lucGAA850 FXN promoter luciferase reporter, 24 h; percent of 10 µM SAHA response; AID 540364; 0.56% of 360,000 active;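 active = activation above the average of all compounds screened plus 3 SD, cutoff fixed separately per campaign, cut at about 7.5% in these data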;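 note: 0% = DMSO wells and 100% = 10 µM SAHA wells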
ABHD5 PLIN5 conf = ABHD5-PLIN5 interaction inhibition, confirmed; shares compounds with ABHD5 PLIN5 PPI; biochemical ABHD5-PLIN5 interaction, luminescence; inhibition, % at 4 µM; 67% of 2,200 active; AID 651612; in the data active = inhibition above about 23%;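 note: 0% = DMSO vehicle wells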
HNF4 split-luc = active in HNF4 split-luciferase counter-screen for ABHD5-PLIN5 inhibitors; inhibition, % at 4 µM; shares compounds with ABHD5 PLIN5 PPI; HNF4 dimerization, luminescence, biochemical; 77% of 2,200 active;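 active = mean inhibition across replicate wells exceeding the computed hit threshold, cut at about 13% in these data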;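 note: light from luciferase halves that rejoin when HNF4 fusion proteins dimerize; 0% = DMSO only wells and the 100% control is not given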
An asterisk follows results filed as active; x = no result shown.

SMILES	Rad51 HR inh	HIF act	Hsp70 activator	TAG inh	ABHD5 PLIN5 PPI	GAA850 FXN act	ABHD5 PLIN5 conf	HNF4 split-luc
COc1cccc(-n2nc(C#N)c(Cl)cc2=O)c1	12	-1	1	x	29*	-11	37*	41*
Cc1cc(C)c(C#N)c(Sc2nc(C)c([N+](=O)[O-])c(C)c2C#N)n1	x	x	x	x	31*	x	36*	27*
CC(C)c1cc(C(=O)N2CCCC(N3CCN(c4ccc(F)cc4)CC3)C2)no1 (stereo unspecified)	x	-1	x	x	-3	1	x	x
O=C(/C=C/c1cccc(Cl)c1)c1nc2ccccc2[nH]1	4	3	0	15	61*	3	98*	99*
COC(=O)c1ccc(NC(=O)CN2CCC(NC(=O)c3ccccc3F)CC2)cc1	x	x	x	7	1	-1	x	x
CCOc1ccc(NC(=O)C2CC(=O)N(CCc3ccc(OC)c(OC)c3)C2)cc1OCC (stereo unspecified)	x	x	x	-7	-1	-1	x	x
COC(=O)c1ccc2nc(-c3ccco3)c(Cc3ccc(C)cc3)n2c1	x	x	x	x	39*	x	19	42*
COCCN(C(=O)COC(=O)CCC1CCCC1)c1c(N)n(Cc2ccccc2)c(=O)[nH]c1=O	x	0	x	1	0	1	x	x
COc1ccc(-c2sc3cc(OC)ccc3c2-c2ccc(OCCN3CCCCC3)cc2)cc1	x	x	x	x	25*	x	8	-2
O=C(Nc1nc2nccc(-c3ccccc3)n2n1)C(Cl)(Cl)Cl	3	0	0	x	-1	4	x	x
CCOC(=O)CS(=O)(=O)c1ccccc1	-5	2	0	-1	1	1	x	x
O=C1Nc2ccccc2/C1=C\C(=O)c1ccccc1	x	3	x	x	50*	3	82*	96*
O=S(=O)(NCc1cccnc1)c1ccc(Cl)cc1	x	0	x	x	-1	-1	x	x
CC1CCN(S(=O)(=O)c2ccc(NC(=O)c3ccco3)cc2)CC1	x	0	x	x	-9	0	x	x
CC(OC(=O)c1ccc2c(=O)n3c(nc2c1)CCCCC3)C(=O)Nc1ccc(F)cc1Cl (stereo unspecified)	-4	0	0	x	-2	0	x	x
CCCc1nnc(NC(=O)c2nc(S(=O)(=O)Cc3ccc(C)cc3)ncc2Cl)s1	x	1	x	x	44*	-1	77*	53*
O=C1COc2ccc(S(=O)(=O)CCC(=O)N3CCN(c4cccc(C(F)(F)F)c4)CC3)cc2N1	x	-1	x	x	-7	-1	x	x
CC(NC(=O)COC(=O)C1CCC1)c1ccccc1 (stereo unspecified)	x	0	x	-5	23*	0	4	1
Cc1cc(=O)oc2cc(NC(=O)c3cc4ccccc4o3)ccc12	x	1	0	x	x	x	x	x
Cc1ccc(C2C3=C(CCCC3=O)N=C3c4ccccc4C(=O)C32)cc1 (stereo unspecified)	1	1	-1	x	33*	1	51*	55*
Oc1ccc2sc(-c3ccccc3O)c(-c3ccc(OCCN4CCCCC4)cc3)c2c1	x	x	x	x	27*	x	18	x
Oc1ccccc1C1=Nc2ccccc2N=C(c2ccco2)C1	-2	0	0	x	-1	0	x	x
O=C(C=C1SCCS1)/C=C/c1ccco1	x	-1	0	-4	31*	2	44*	48*
O=C1CSc2ccc(S(=O)(=O)N3CCN(c4ccccc4F)CC3)cc2N1	x	0	x	x	-14	-2	x	x
O=C1CN(S(=O)(=O)c2cc(Br)ccc2Br)CCN1	x	x	x	-5	-9	4	x	x
CC(C)c1ccc(C2C3=C(CC(C)(C)CC3=O)NC3=C2C(=O)c2ccccc23)cc1 (stereo unspecified)	0	0	0	x	29*	-2	42*	63*
